Screening results deposited in PubChem BioAssay by several laboratories.
Mcl1-Bid inh: Mcl-1/Bid interaction inhibition; AID 1021; TR-FRET Mcl-1/Bid-Dy647 peptide binding, 1536-well; 220,000 tested, 0.97% active; inhibition, % at 21.7 µM;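 active = compounds that cut the binding signal by more than half at the single screening dose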;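 also: His-tagged Mcl-1 with europium anti-His antibody binding Bid BH3 peptide; 0% = Mcl-1 plus peptide wells and 100% = peptide-only wells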
Target sequence (Q07820 whole entry, looked up): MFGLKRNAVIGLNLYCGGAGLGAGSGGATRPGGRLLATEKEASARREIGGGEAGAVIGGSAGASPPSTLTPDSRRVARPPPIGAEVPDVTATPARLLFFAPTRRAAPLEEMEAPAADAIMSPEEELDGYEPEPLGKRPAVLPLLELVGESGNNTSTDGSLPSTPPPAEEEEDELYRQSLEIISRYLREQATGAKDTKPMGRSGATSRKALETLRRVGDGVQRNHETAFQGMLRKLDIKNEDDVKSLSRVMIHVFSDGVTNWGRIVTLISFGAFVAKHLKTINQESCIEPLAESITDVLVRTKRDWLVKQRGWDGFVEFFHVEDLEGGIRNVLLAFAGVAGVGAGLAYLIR
EBV gp42 block: blocks Epstein-Barr virus glycoprotein 42 binding; inhibition, % (tested at 21.74 µM); 220,000 tested, 0.42% active; Fluorescence polarization binding assay, mP read-out; AID 1085; in the data active = inhibition above about 50%
MCL1-BIM inh: disrupts human MCL1 binding to BIM-BH3 peptide | Q07820 | GST-MCL1 / FITC-Bim-BH3 fluorescence polarization | inhibition, % at 10.9 µM | 320,000 tested, 0.68% active;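 active = inhibition above the mean inhibition of all tested compounds plus 3 SD, set per campaign, cut at about 40% in these data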;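 also: 0% = DMSO wells and 100% = unlabeled Bim-BH3 peptide control; higher means more loss of mP so more displacement of Bim peptide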
RBBP9 inh: human RBBP9 hydrolase inhibition; recombinant RBBP9, FP-Rh probe fluorescence polarization; inhibition, % at 7.94 µM; 220,000 tested, 0.2% active;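 active = inhibition above the campaign mean of all tested compounds plus 3 SD, cut at about 14% in these data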;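 also: plate controls were DMSO wells with RBBP9 for no effect and wells lacking RBBP9 protein for full effect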
Target sequence (O75884 whole entry, looked up): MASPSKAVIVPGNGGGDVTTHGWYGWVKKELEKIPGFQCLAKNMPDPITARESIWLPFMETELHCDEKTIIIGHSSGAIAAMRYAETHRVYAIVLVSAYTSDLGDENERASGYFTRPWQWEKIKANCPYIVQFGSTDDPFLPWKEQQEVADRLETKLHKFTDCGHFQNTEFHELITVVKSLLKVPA
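Test system – recombinant human RBBP9 · Input – RBBP9 2.5 µM in dispensing solution, pre-mixing · Medium – Tris buffer pH 8.0, NaCl, Pluronic · Schedule – preincubation 30 min plus labeling 45 min at 25 °C · Measured by – fluorescence polarization · Measure – % inhibition · Controls – DMSO and no-protein wells · Replicates – one well per compound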
Mcl1 Noxa PPI: Mcl-1/Noxa interaction inhibition; inhibition, % at 21.7 µM; Q07820; TR-FRET Mcl-1/Noxa peptide binding, 2 h; 220,000 tested, 1.5% active;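 active = compounds that cut the protein-peptide binding signal by more than 50% relative to plate controls in a single-dose test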;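 also: His-tagged Mcl-1 with rhodamine Noxa BH3 peptide and terbium anti-His antibody; 0% = Mcl-1 plus Noxa peptide wells and 100% = peptide-only wells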
Bim-Mcl-1: human Bim-Mcl-1 interaction inhibition. Bead-based flow cytometry, Bim peptide-Mcl-1 binding. 190,000 tested, 0.1% active. AID 1009. inhibition, % at 10 µM. Q07820; in the data active = inhibition above about 40%;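 also: 0% = no compound tracer wells and 100% = peptide blocker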
* = called active by the depositor; nt = no result shown; ! = a repeat was not active. Sampled rows, rich in hits. Any-hit rate of the full collection: about 2.2%.

SMILES | Mcl1-Bid inh | EBV gp42 block | MCL1-BIM inh | RBBP9 inh | Mcl1 Noxa PPI | Bim-Mcl-1
COc1cc(N2CCOCC2)ccc1C=C1C(=O)NC(=O)NC1=O | -45 | -198 | -11 | -4 | 2 | 42*
CCN(CC)c1ccc(N=Cc2c(O)n(CCc3ccc(OC)c(OC)c3)c(=O)[nH]c2=O)cc1 | -18 | 83* | 19 | -6 | 15 | 0
CCOP(=O)(OCC)C(O)c1ccc(OC)cc1 (stereo not drawn) | -1 | -22 | 4 | -7 | -1 | nt
C=C(C)Cn1c(=O)n(CC2CS2)c2ccccc21 (stereo not drawn) | -1 | -8 | 4 | -4 | 0 | -3
Cc1nonc1-c1nc(-c2nonc2N)n[nH]1 | -7 | -12 | 6 | -7 | 18 | 0
CN1CCC(N(C)c2ncnc3ccc(Br)cc23)CC1 | -9 | -18 | nt | 4 | 48 | 0
O=C1CCCC2=C1C(c1cccnc1)Nc1ccccc1N2 (stereo not drawn) | -23 | 0 | 4 | -7 | -8 | -3
O=c1[nH]c(=O)n(CCc2ccccc2)c(O)c1C=NCc1ccc2c(c1)OCO2 | 67* | -12 | -3 | -11 | -103 | -1
N#CC(C#N)=NNc1ccc(S(N)(=O)=O)cc1 | -150 | 42 | 20 | -8 | 88* | nt
CN(C)c1ccc(C2C3C=CC(C3)C2(C#N)C(=O)O)c(Br)c1 (stereo not drawn) | nt | nt | 10 | nt | nt | nt
Cc1cccc(N2C(=O)NC(=O)/C(=C\C=C\c3ccco3)C2=O)c1 | -33 | -177 | -24 | 0 | 23 | nt
S=P(NC1CCCCC1)(N1CC1)N1CC1 | 4 | 5 | 48* | -16 | 7 | nt
O=C1NC(=O)N(Cc2ccco2)C(=O)/C1=C/C=C/c1ccco1 | -52 | -129 | -7 | 1 | 52* | nt
COc1ccc(C(=O)CC2(CC(=O)c3ccc(OC)cc3)C(=O)N(C)C(=O)N(C)C2=O)cc1 | -24 | -8 | 7 | 1 | -6 | 0
CN1CCCCC1c1ccc(-c2cccnc2)nc1 (stereo not drawn) | 70* | -8 | 0 | 6 | 21 | 3
COc1ccccc1CCNC1CCC(C(C)(C)C)CC1 (stereo not drawn) | -21 | -9 | 4 | -7 | 6 | -3
Cc1ccc(C2N(c3cc(C)on3)C(=O)C3CCCN32)cc1 (stereo not drawn) | 13 | -6 | -1 | 4 | -2 | -4
CCCn1cc(C(=O)O)cn1 | -50 | -20 | 5 | 2 | -3 | 0
COC(=O)C1=C(c2cccc(OCc3ccccc3)c2)C[C@@H]2CC[C@H]1N2C(=O)NCCc1ccc(F)cc1 | nt | nt | 6 | nt | nt | nt
Cc1ccc2c(c1)=C/C(=C\c1c(O)[nH]c(=S)[nH]c1=O)C(=O)N=2 | -20 | 4 | 2 | -6 | 57* | -2
COc1ccc(CN2C(=O)NC(=O)/C(=C/c3ccc([N+](=O)[O-])o3)C2=O)cc1 | 34 | 10 | nt | -12 | 95* | 1
CCOc1cc(C=C2C(=O)NC(=O)NC2=O)ccc1OS(=O)(=O)c1ccccc1 | -2 | 11 | 9 | 0 | 60* | -1
COc1ccc(P2(=O)Nc3ccccc3N2)cc1 | -101 | 24 | 52* | -5 | 42 | 3
O=C(C(=O)N1CCOCC1)c1cn(Cc2ccccc2F)c2ccccc12 | nt | nt | -6 | nt | nt | nt
CC1Oc2cc3c(-c4c(O)cc(O)c5c(O)c6c(cc45)OC(C)C(C)C6=O)c(O)cc(O)c3c(O)c2C(=O)C1C (stereo not drawn) | 42 | 4 | 21 | 14 | 103* | nt
SMILES | Mcl1-Bid inh | EBV gp42 block | MCL1-BIM inh | RBBP9 inh | Mcl1 Noxa PPI | Bim-Mcl-1
COc1cc2nc(N3CCN(C(=O)c4ccco4)CC3)nc(N)c2cc1OC | 67*! | -6 | 6 | -8 | 58*! | 3
Cc1cccc(N2C(=O)NC(=O)/C(=C/c3ccc([N+](=O)[O-])o3)C2=O)c1 | 28 | -20 | 48* | -18 | 72* | -2
CCC1(c2ccccc2)C(=O)N(COC)C(=O)N(COC)C1=O | 13 | -10 | 2 | -3 | 52* | 1
CC(C)CCNC(=O)c1c(N)n(Cc2ccc3c(c2)OCO3)c2nc3ccccc3nc12 | 26 | 19 | 5 | 1 | 30 | 4
BrCC(Br)C1CCC(Br)C(Br)C1 (stereo not drawn) | nt | nt | 5 | nt | nt | nt
O=C1c2ccccc2C(=O)N1Cc1nc2ccccc2c(=O)n1-c1ccc(Br)cn1 | -15 | 9 | -1 | 1 | -18 | 2
CCCNC(=O)c1c(N)n(Cc2ccc3c(c2)OCO3)c2nc3ccccc3nc12 | -22 | -13 | 12 | -1 | 56* | 1
CC(C)(C)N1C(=O)NC(=O)/C(=C\c2ccc3c(c2)CCN3CCCCl)C1=O | -54 | -13 | -14 | -20 | 24 | nt
COc1ccc(CCNCc2ccncc2)cc1 | 36 | 3 | 2 | -9 | -3 | -5
O=S(=O)(NC1CCCCC1)OCC(Cl)(Cl)Cl | nt | nt | -6 | nt | nt | nt
Cn1c(O)c(C=Nc2ccc(F)cc2)c(=O)[nH]c1=O | nt | nt | 0 | nt | nt | nt
CNC(=O)OCc1n(C)cc[n+]1C | 87* | -29 | -21 | -4 | -18 | -4
COCCCNC(=O)c1c(N)n(Cc2ccco2)c2nc3ccccc3nc12 | -81 | 8 | 54* | -1 | 55* | nt
C=CCN1C(=O)/C(=C/c2ccc(Br)s2)C(=O)NC1=S | nt | nt | 28 | nt | nt | nt
Cn1c(O)c(/C=N/c2ccccn2)c(=O)n(C)c1=O | -34 | 3 | 0 | 0 | 15 | -60
Cc1ccc(N2C(=O)/C(=C/c3ccc(CN(CCC#N)S(C)(=O)=O)o3)C(=O)NC2=S)cc1C | 5 | -4 | 28 | -4 | 66* | 1
CCCCOc1ccc(CC2C(=O)N(C)C(=O)N(C)C2=O)cc1 | 72* | -16 | -8 | -2 | 26 | -2
Cc1ccc(-c2nc(CS(=O)CC(=O)N3CCC4(CC3)OCCO4)c(C)o2)cc1 (stereo not drawn) | 85* | -15 | -2 | -9 | -22 | 2
Oc1ccc2c3c1O[C@H]1c4[nH]c5ccccc5c4C[C@@]4(O)C(C2)N(CC2CC2)CC[C@]314 | 13 | -8 | 66* | -1 | 17 | 0
CCCNC(=O)c1c(N)n(Cc2ccco2)c2nc3ccccc3nc12 | 17 | 2 | 31 | -4 | 38 | 2
CCOc1ccc(N2C(=O)/C(=C/c3ccc(C)o3)C(=O)NC2=S)cc1 | nt | nt | -10 | nt | nt | nt
CCN1C(=O)/C(=C\c2ccc([N+](=O)[O-])s2)C(=O)NC1=S | 32 | 1 | nt | -2 | 94* | 2
C/C(=N\N=C(N)N)c1ccccc1 | -16 | -13 | 3 | -7 | 16 | nt
O=c1[nH]oc2c1CCNC2 | nt | nt | 6 | nt | nt | nt
COc1cc(N2CCOCC2)ccc1/C=C1\C(=O)NC(=O)N(Cc2cccs2)C1=O | -42 | -29 | -17 | -1 | 5 | -5
c1cncc(C2Nc3cccc4cccc(c34)N2)c1 | -97 | 0 | 26 | -2 | 79* | nt
O=C(O)CCC(=O)NCCC1=c2ccccc2=N/C1=C\c1c(O)n(Cc2ccc(F)cc2)c(=S)[nH]c1=O | 100* | 82* | 8 | -2 | 104* | nt
